This is an account of results in ChEMBL document CHEMBL4118021, “Studies of TAK1-centered polypharmacology with novel covalent TAK1 inhibitors” (Bioorg Med Chem, 2017).

Series [1] relates to BaF3. The experiment in a line: Antiproliferative activity against mouse BA/F3 cells harboring KRAS G12D mutant after 72 hrs in presence of IL-3 by CellTiter-Glo assay. Format: functional, cell-based. Conditions: BaF3, 72 h.
The target in series [2] is T1, Mitogen-activated protein kinase kinase kinase 7 (Homo sapiens, UniProt O43318).
T1 sequence (O43318 whole entry): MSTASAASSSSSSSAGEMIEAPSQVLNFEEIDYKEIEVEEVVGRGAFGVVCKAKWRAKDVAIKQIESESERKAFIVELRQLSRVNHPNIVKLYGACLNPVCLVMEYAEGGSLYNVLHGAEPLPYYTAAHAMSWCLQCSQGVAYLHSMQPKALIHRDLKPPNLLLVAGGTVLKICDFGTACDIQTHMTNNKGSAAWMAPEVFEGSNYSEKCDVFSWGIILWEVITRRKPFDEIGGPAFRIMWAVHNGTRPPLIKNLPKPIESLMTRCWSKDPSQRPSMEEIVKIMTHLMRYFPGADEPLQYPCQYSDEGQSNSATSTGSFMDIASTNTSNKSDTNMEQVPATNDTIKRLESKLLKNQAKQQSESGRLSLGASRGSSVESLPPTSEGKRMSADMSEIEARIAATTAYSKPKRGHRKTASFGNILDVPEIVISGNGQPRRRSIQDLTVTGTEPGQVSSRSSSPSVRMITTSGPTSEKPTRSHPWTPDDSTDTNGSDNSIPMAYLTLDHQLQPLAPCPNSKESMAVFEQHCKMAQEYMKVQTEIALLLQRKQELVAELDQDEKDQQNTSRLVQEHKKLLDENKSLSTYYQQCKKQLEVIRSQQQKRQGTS
Description: Inhibition of TAK1 (unknown origin) by LanthaScreen assay.

A short description of series [3]: Antiproliferative activity against human URMC6 cells harboring wild type KRAS after 72 hrs by CellTiter-Glo assay. Format: functional, cell-based. A general note: ATP-based viability assays read luminescence as a measure of living cells.
The nature of series [4]: Antiproliferative activity against human SW156 cells harboring wild type KRAS after 72 hrs by CellTiter-Glo assay. Type of series: functional, cell-based.
Series [5] has as its system SW-620. The experiment in a line: Antiproliferative activity against human SW620 cells harboring KRAS G12V mutant after 72 hrs by CellTiter-Glo assay. Type of series: functional, cell-based. Conditions: SW-620, 72 h.
In series [6] the test system is SK-CO-1. Description: Antiproliferative activity against human SKCO1 cells harboring KRAS G12V mutant after 72 hrs by CellTiter-Glo assay. Type of series: functional, cell-based. The conditions noted are these: SK-CO-1, 72 h.
In series [7] the target is T2, Mitogen-activated protein kinase kinase kinase 7 (Homo sapiens) (UniProt O43318).
T2 sequence (whole entry): T1 sequence (O43318 whole entry)
The experiment in a line: Inhibition of biotin-labeled N-(2-(2-(2-(2-(4-(4-((4-((2-Acrylamidophenyl)amino)-5-chloropyrimidin-2-yl)amino)phenyl)piperazin-1-yl)ethoxy)ethoxy)ethoxy)ethyl)-5-((3aS,4S,6aR)-2-oxohexahydro-1H-thieno[3,4-d]imidazol-4-yl)pentanamide probe binding to TAK1 in human NCI-H358 cells at 10 uM after 6 hrs by immunoblot based competitive pull down assay. Type of series: cell-based. The method, boiled down:
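H358 cells given 1 or 10 μM compound for 6 h, medium removed, cells rinsed twice with cold PBS and lysed in MPER buffer. Lysates incubated overnight at 4 °C with 1 μM biotinylated covalent probe, captured on streptavidin beads, and TAK1 recovery assessed by immunoblotting with anti-TAK1 antibody.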

Series [8] has as its system ASPC1. Description: Antiproliferative activity against human AsPC1 cells harboring KRAS G12D mutant after 72 hrs by CellTiter-Glo assay. Type of series: functional, cell-based. The conditions noted are these: ASPC1, 72 h.
Series [9] has as its system PANC-1. The experiment in a line: Antiproliferative activity against human PANC1 cells harboring KRAS G12D mutant after 72 hrs by CellTiter-Glo assay. Type of series: functional, cell-based. Conditions: PANC-1, 72 h.
Series [10] has as its system BaF3. Description: Antiproliferative activity against mouse BA/F3 cells after 72 hrs by CellTiter-Glo assay. The conditions noted are these: BaF3, 72 h. Type of series: cell-based.
Series [11] relates to NALM-6. The experiment in a line: Antiproliferative activity against human NALM6 cells harboring NARS A146T mutant at […] to […] nM after 72 hrs by CellTiter-Glo assay. Format: functional, cell-based.
Series [12] relates to HEL. Description: Antiproliferative activity against human HEL cells at […] to […] nM after 72 hrs by CellTiter-Glo assay. Type of series: functional, cell-based.
Series [13] concerns BaF3. The experiment in a line: Antiproliferative activity against mouse BA/F3 cells harboring NRAS G12D mutant after 72 hrs in presence of IL-3 by CellTiter-Glo assay. Format: functional, cell-based. The conditions noted are these: BaF3, 72 h. The procedure, abridged: (§1)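 Ba/F3 parental or RAS-transformed cells were seeded at 1000 viable cells/well, without or with IL-3 as the line states, at 37 °C and 5% CO2. After 4 h, nine four-fold serial dilutions were added in triplicate (final 0.5–30,000 nM, 0.3% DMSO). DMSO wells served as 100% viability.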

The subject of series [14] is MOLM-14. Description: Antiproliferative activity against human MOLM14 cells harboring FLT3-ITD mutant at […] to […] nM after 72 hrs by CellTiter-Glo assay. Format: functional, cell-based.
In series [15] the test system is U-937. The experiment in a line: Antiproliferative activity against human U937 cells at […] to […] nM after 72 hrs by CellTiter-Glo assay. Type of series: functional, cell-based.
In series [16] the test system is BaF3. The experiment in a line: Antiproliferative activity against mouse BA/F3 cells harboring KRAS G12D mutant after 72 hrs by CellTiter-Glo assay. Type of series: functional, cell-based. The conditions noted are these: BaF3, 72 h.
Series [17] deals with BaF3. The experiment in a line: Antiproliferative activity against mouse BA/F3 cells harboring NRAS G12D mutant after 72 hrs by CellTiter-Glo assay. Format: functional, cell-based. The conditions noted are these: BaF3, 72 h. The procedure, abridged:
as §1

For series [18], the system named is NCI-H23. Description: Antiproliferative activity against human NCI-H23 cells harboring KRAS G12C mutant after 72 hrs by CellTiter-Glo assay. Format: functional, cell-based. The procedure, abridged:
(§2)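 NCI-H23 or NCI-H358 cells seeded at 2000 cells/well and grown 48 h before drug. Varying doses were added and cells incubated 72 h. Viability was read as CellTiter-Glo luminescence, and growth-inhibition IC50 was calculated from dose-response curves.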

In series [19] the test system is NCI-H358. The experiment in a line: Antiproliferative activity against human NCI-H358 cells harboring KRAS G12C mutant after 72 hrs by CellTiter-Glo assay. Type of series: functional, cell-based. The procedure, abridged:
as §2

Series [20] concerns the target T2, Mitogen-activated protein kinase kinase kinase 7 (Homo sapiens). The experiment in a line: Inhibition of TAK1 in RA patient-derived synovial fibroblasts assessed as inhibition of TNFalpha-induced cytokine secretion at 3 uM preincubated for 3 hrs followed by TNFalpha stimulation measured after 18 hrs by sandwich immunoassay. The procedure, abridged:
(§3)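 Primary RA synovial fibroblasts (donor RA2159) seeded 1000 cells/well and grown ~24 h at 37 °C, 5% CO2. Starved overnight in basal medium, then ~4 h in basal medium with 0.1% BSA. Two adjacent wells pooled per replicate, in biological duplicate. Supernatants diluted 1:3 and run on Luminex 27-plex/21-plex sandwich immunoassays for 48 analytes, with spiked-ligand and mock-supernatant background controls.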

For series [21] the target is unchanged. The experiment in a line: Inhibition of TAK1 in RA patient-derived synovial fibroblasts assessed as inhibition of poly(I:C)-induced cytokine secretion at 3 uM preincubated for 3 hrs followed by poly(I:C) stimulation measured after 18 hrs by sandwich immunoassay. The method, boiled down: as §3
Series [22] has the same target. Description: Inhibition of TAK1 in RA patient-derived synovial fibroblasts assessed as inhibition of IL-1alpha-induced cytokine secretion at 3 uM preincubated for 3 hrs followed by IL-1alpha stimulation measured after 18 hrs by sandwich immunoassay. The method, boiled down:
as §3

Series [23] in a line: Increase in secretion of basic-FGF in TNFalpha activated RA patient-derived synovial fibroblasts at 0.6 to 3 uM preincubated for 3 hrs followed by TNFalpha stimulation measured after 18 hrs by sandwich immunoassay. The conditions noted are these: human. The procedure, abridged: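 Primary RA patient synovial fibroblasts (donor RA2159) were seeded at 1000 cells/well, grown about 24 h, then starved overnight and again about 4 h in basal medium with 0.1% BSA. Cells were pre-incubated 3 h with inhibitor (0.6 or 3 μM) or DMSO, then stimulated 18 h with 10 ng/mL TNFα. Paired wells were pooled, in biological duplicate. Pooled supernatants were diluted 1:3 and read on Luminex bead sandwich immunoassays, with mock-medium background and spiked-ligand controls.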

The source made the active and inactive calls. The calls are words filed in the database; no cut-off is given here.

As a reminder, the IC50 is the midpoint of a concentration-inhibition curve. In the case of `CCC(=O)Nc1ccccc1Nc1nc(Nc2ccc(N3CCN(C)CC3)cc2)ncc1Cl`, the IC50 in series [1] is 9 nM; in series [2], 1630 nM; in series [3], 263 nM; in series [4] it was 363 nM; in series [5], 247 nM; in [6] it was 54 nM. Further, the IC50 is 73 nM in [8] and 426 nM in series [9]. In [7], the inhibition result is “inactive”.
Consider `C=CC(=O)Oc1ccccc1Nc1nc(Nc2ccc(N3CCOCC3)cc2)ncc1Cl`, for which the IC50 was 745 nM in [1]; 423 nM in series [10]; 390 nM in series [13]; 4.4 nM in series [2]; 56 nM in series [16]; 47 nM in series [17]. Moreover, the outcome in series [11] and in [12] was inactive. Further, the result in series [14] and in series [15] was Active.
As for `CN1CCN(c2ccc(Nc3ncc(Cl)c(Nc4ccccc4NC(=O)CCl)n3)cc2)CC1`, the IC50 in [1] came out at 376 nM; in [10], 206 nM; in [13], 178 nM; in series [2] it was 25 nM; in series [16], 31 nM; in series [17] it was 10 nM. Besides, the outcome in [11] and in series [12] was inactive. Also, the result in series [14], in series [15], in series [18] and in series [19] was Active. For the same compound, the inhibition entry in [7] is “Active”.
On to `CCC(=O)Nc1ccccc1Oc1nc(Nc2ccc(N3CCN(C)CC3)cc2)ncc1Cl`, for which the IC50 in [1] amounted to 60 nM; in series [3], 444 nM; in series [4], 3730 nM; in series [5], 707 nM; in series [6], 213 nM; in series [16], 191 nM. Also, the IC50 stood at 2700 nM in [8] and 1360 nM in series [9]. Further, the inhibition result in series [20], in series [21], in series [7] and in series [22] was “inactive” in each case.
Consider `C=CC(=O)Nc1ccccc1Oc1nc(Nc2cnn(C(F)F)c2)ncc1Cl`, for which the IC50 turned out to be 414 nM in [1]; 539 nM in series [10]; 277 nM in series [13]; 7 nM in series [2]; 67 nM in series [16]; 92 nM in series [17]. In addition, the outcome in series [11] and in series [12] was inactive. In addition, the result in [14] and in series [15] was Active. Further, the inhibition entry in series [7] is “Active”.
Take `CCC(=O)Nc1ccccc1Oc1nc(Nc2cnn(CCOC)c2)ncc1Cl`: the IC50 was determined as 3600 nM in series [1]; 2080 nM in series [10]; 1230 nM in series [2]; 1490 nM in series [3]; 1650 nM in series [5]; 2620 nM in [6]. Further, the IC50 in [16] was 923 nM; in series [8], 5020 nM. For the same compound, the inhibition entry in [20], in series [21], in series [7] and in series [22] was “inactive” each time. Also, the outcome in series [14] and in [15] was Active.
For the compound `CCN1CCN(Cc2ccc(NC(=O)c3ccc(C)c(Oc4ccnc5[nH]ccc45)c3)cc2C(F)(F)F)CC1`, the Activity entry in series [23] is given as “Non-Toxic”.
